What was measured:
Type in all cases: functional
SF-268 = test: Growth inhibition of human SF268 cells incubated for 48 hrs by sulforhodamine B assay; details: SF-268, 48 h
In short: (§1)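 Five-dose NCI SRB assay at 100, 10, 1.0, 0.1 and 0.01 μM for 48 h at 37 °C, 5% CO2. Medium was RPMI-1640 with 5% FBS and 2 mM glutamine. Time-zero plates were TCA-fixed at compound addition, A515 read after SRB staining. GI50 was solved from [(Ti−Tz)/(C−Tz)]×100 = 50. Values beyond the tested range are given as > or <.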

HCC 2998 = test: Growth inhibition of human HCC2998 cells incubated for 48 hrs by sulforhodamine B assay; details: HCC 2998, 48 h
In short: (§2)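 NCI 60-line screen. Cells in RPMI-1640 with 5% FBS and 2 mM L-glutamine, preincubated 24 h, then time-zero plates TCA-fixed. Compounds from DMSO stocks given at five final concentrations (100, 10, 1.0, 0.1, 0.01 µM) for 48 h at 37 °C, 5% CO2. Cells fixed with 10% TCA, SRB-stained, read at 515 nm. GI50 is the concentration giving 50% lower net protein increase versus control.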

RPMI-8226 = test: Growth inhibition of human RPMI8226 cells incubated for 48 hrs by sulforhodamine B assay; details: RPMI-8226, 48 h; for CC50: read-out: LC50 (the source's name); in short: as §2
K562 = test: Growth inhibition of human K562 cells incubated for 48 hrs by sulforhodamine B assay; details: K562, 48 h; for CC50: read-out: LC50 (the source's name); in short: as §2
TK-10 = test: Growth inhibition of human TK10 cells incubated for 48 hrs by sulforhodamine B assay; details: TK-10, 48 h; for CC50: read-out: LC50 (the source's name); in short: as §2
SK-MEL-5 = test: Growth inhibition of human SK-MEL-5 cells incubated for 48 hrs by sulforhodamine B assay; details: SK-MEL-5, 48 h; for CC50: read-out: LC50 (the source's name); in short: as §2
NCI-H226 = test: Growth inhibition of human NCI-H226 cells incubated for 48 hrs by sulforhodamine B assay; details: NCI-H226, 48 h; for CC50: read-out: LC50 (the source's name); in short: as §2
EKVX = test: Growth inhibition of human EKVX cells incubated for 48 hrs by sulforhodamine B assay
In short: (§3)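 NCI five-dose SRB assay (100, 10, 1.0, 0.1, 0.01 µM) with 48 h exposure in RPMI-1640 with 5% FBS and 2 mM L-glutamine. Cells fixed with TCA and stained with SRB, read at 515 nm. GI50 is the concentration where [(Ti−Tz)/(C−Tz)]×100 = 50.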

SF-295 = test: Growth inhibition of human SF295 cells incubated for 48 hrs by sulforhodamine B assay; details: SF-295, 48 h; in short: as §1
NCI-H522 = test: Growth inhibition of human NCI-H522 cells incubated for 48 hrs by sulforhodamine B assay; details: NCI-H522, 48 h; for CC50: read-out: LC50 (the source's name); in short: as §2
MDA-MB-231 = test: Growth inhibition of human MDA-MB-231 cells incubated for 48 hrs by sulforhodamine B assay; details: MDA-MB-231, 48 h; in short: as §1
COLO 205 = test: Growth inhibition of human COLO205 cells incubated for 48 hrs by sulforhodamine B assay; details: COLO 205, 48 h; in short: as §3
DU-145 = test: Growth inhibition of human DU145 cells incubated for 48 hrs by sulforhodamine B assay; details: DU-145, 48 h; for CC50: read-out: LC50 (the source's name); in short: as §3
MCF7 = test: Growth inhibition of human MCF7 cells incubated for 48 hrs by sulforhodamine B assay; details: MCF7, 48 h; for CC50: read-out: LC50 (the source's name); in short: as §2
RXF 393 = test: Growth inhibition of human RXF393 cells incubated for 48 hrs by sulforhodamine B assay; details: RXF 393, 48 h; in short: as §1
SK-OV-3 = test: Growth inhibition of human SKOV3 cells incubated for 48 hrs by sulforhodamine B assay; details: SK-OV-3, 48 h; for CC50: read-out: LC50 (the source's name); in short: as §2
M14 = test: Growth inhibition of human M14 cells incubated for 48 hrs by sulforhodamine B assay; details: M14, 48 h; in short: as §1
MDA-MB-468 = test: Growth inhibition of human MDA-MB-468 cells incubated for 48 hrs by sulforhodamine B assay; details: MDA-MB-468, 48 h; in short: as §1
A549 = test: Growth inhibition of human A549/ATCC cells incubated for 48 hrs by sulforhodamine B assay; details: A549, 48 h; in short: as §2
SK-MEL-28 = test: Growth inhibition of human SK-MEL-28 cells incubated for 48 hrs by sulforhodamine B assay; details: SK-MEL-28, 48 h
In short: (§4)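 NCI-60 panel cells grown in RPMI-1640 with 5% FBS and 2 mM L-glutamine, preincubated 24 h at 37 °C/5% CO2. Time-zero plates were TCA-fixed at compound addition. DMSO stocks were diluted in medium and tested at five final concentrations (100, 10, 1.0, 0.1, 0.01 µM) for 48 h. Cells were TCA-fixed, stained with SRB and read at 515 nm. GI50 = 50% lower net protein increase versus control.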

OVCAR-8 = test: Growth inhibition of human OVCAR8 cells incubated for 48 hrs by sulforhodamine B assay; details: OVCAR-8, 48 h; in short: as §1
NCI-H460 = test: Growth inhibition of human NCI-H460 cells incubated for 48 hrs by sulforhodamine B assay; details: NCI-H460, 48 h; in short: as §1
HT-29 = test: Growth inhibition of human HT-29 cells incubated for 48 hrs by sulforhodamine B assay; details: HT-29, 48 h; in short: as §1
786-0 = test: Growth inhibition of human 786-0 cells incubated for 48 hrs by sulforhodamine B assay; details: 786-0, 48 h; in short: as §3
HCT-116 = test: Growth inhibition of human HCT116 cells incubated for 48 hrs by sulforhodamine B assay; details: HCT-116, 48 h; in short: as §3
NCI/ADR-RES = test: Growth inhibition of human NCI/ADR-RES cells incubated for 48 hrs by sulforhodamine B assay; details: for CC50: read-out: LC50 (the source's name); in short: as §2
NCI-H23 = test: Growth inhibition of human NCI-H23 cells incubated for 48 hrs by sulforhodamine B assay; details: NCI-H23, 48 h; in short: as §1
CCRF-CEM = test: Growth inhibition of human CCRF-CEM cells incubated for 48 hrs by sulforhodamine B assay; details: for CC50: read-out: LC50 (the source's name); in short: as §2
UACC-257 = test: Growth inhibition of human UACC257 cells incubated for 48 hrs by sulforhodamine B assay; details: UACC-257, 48 h; in short: as §4
SR = test: Growth inhibition of human SR cells incubated for 48 hrs by sulforhodamine B assay; details: for CC50: read-out: LC50 (the source's name); in short: as §2
[1] = read-out: LC50 (the source's name)

COc1ccc(C(=O)/C=C/c2cccc(Nc3ccnc4cc(Cl)ccc34)c2)cc1
GI50 (SF-268): 2470 nM | CC50 (SF-268; [1]): > 100000 nM | CC50 (HCC 2998; [1]): > 100000 nM | GI50 (RPMI-8226): 570 nM | CC50 (RPMI-8226): > 100000 nM | GI50 (K562): 1640 nM | CC50 (K562): 83800 nM | GI50 (TK-10): 1640 nM | CC50 (TK-10): > 100000 nM | GI50 (SK-MEL-5): 1320 nM | CC50 (SK-MEL-5): > 100000 nM | GI50 (NCI-H226): 1780 nM | CC50 (NCI-H226): > 100000 nM | GI50 (EKVX): 1750 nM | LC50 (EKVX): > 100000 nM | GI50 (SF-295): 690 nM | CC50 (SF-295; [1]): > 100000 nM | GI50 (NCI-H522): 1880 nM | CC50 (NCI-H522): > 100000 nM | GI50 (MDA-MB-231): 1910 nM | CC50 (MDA-MB-231; [1]): > 100000 nM | GI50 (COLO 205): 3850 nM | CC50 (COLO 205; [1]): > 100000 nM | GI50 (DU-145): 2450 nM | CC50 (DU-145): > 100000 nM | GI50 (MCF7): 1820 nM | CC50 (MCF7): > 100000 nM | GI50 (RXF 393): 1820 nM | CC50 (RXF 393; [1]): > 100000 nM | GI50 (SK-OV-3): 2220 nM | CC50 (SK-OV-3): > 100000 nM | GI50 (M14): 1600 nM | CC50 (M14; [1]): > 100000 nM | GI50 (MDA-MB-468): 580 nM | CC50 (MDA-MB-468; [1]): > 100000 nM | GI50 (A549): 2780 nM | LC50 (concentration giving 50% net cell kill) (A549): > 100000 nM | GI50 (SK-MEL-28): 1870 nM | CC50 (SK-MEL-28; [1]): > 100000 nM | GI50 (OVCAR-8): 2260 nM | LC50 (concentration causing 50% net cell kill) (OVCAR-8): > 100000 nM | GI50 (NCI-H460): 2230 nM | CC50 (NCI-H460; [1]): > 100000 nM | GI50 (HT-29): 1640 nM | LC50 (HT-29): > 100000 nM | GI50 (786-0): 1480 nM | LC50 (786-0): 77700 nM | GI50 (HCT-116): 840 nM | LC50 (concentration killing 50% of cells) (HCT-116): > 100000 nM | GI50 (NCI/ADR-RES): 1160 nM | CC50 (NCI/ADR-RES): > 100000 nM | GI50 (NCI-H23): 1490 nM | CC50 (NCI-H23; [1]): > 100000 nM | GI50 (CCRF-CEM): 2880 nM | CC50 (CCRF-CEM): > 100000 nM | GI50 (UACC-257): 2070 nM | CC50 (UACC-257; [1]): > 100000 nM | GI50 (SR): 490 nM | CC50 (SR): > 100000 nM

COc1cccc2c1C(=O)c1c(O)c3c(c(O)c1C2=O)C[C@@](O)(C(=O)CO)C[C@@H]3O[C@H]1C[C@H](N)[C@H](O)[C@H](C)O1 [DOXORUBICIN]
GI50 (SF-268): 100 nM | GI50 (HCC 2998): 260 nM | GI50 (RPMI-8226): 80 nM | CC50 (RPMI-8226): 100000 nM | GI50 (K562): 190 nM | CC50 (K562): 100000 nM | GI50 (TK-10): 380 nM | CC50 (TK-10): 90000 nM | GI50 (SK-MEL-5): 80 nM | CC50 (SK-MEL-5): 490 nM | GI50 (NCI-H226): 50 nM | CC50 (NCI-H226): 6400 nM | GI50 (EKVX): 410 nM | GI50 (SF-295): 100 nM | GI50 (NCI-H522): 30 nM | CC50 (NCI-H522): 2800 nM | GI50 (MDA-MB-231): 510 nM | GI50 (COLO 205): 180 nM | GI50 (DU-145): 110 nM | CC50 (DU-145): 100000 nM | GI50 (MCF7): 40 nM | CC50 (MCF7): 64100 nM | GI50 (RXF 393): 100 nM | GI50 (SK-OV-3): 220 nM | CC50 (SK-OV-3): 100000 nM | GI50 (M14): 180 nM | GI50 (MDA-MB-468): 50 nM | GI50 (A549): 60 nM | GI50 (SK-MEL-28): 210 nM | GI50 (OVCAR-8): 100 nM | GI50 (NCI-H460): 20 nM | GI50 (HT-29): 120 nM | GI50 (786-0): 130 nM | GI50 (HCT-116): 80 nM | CC50 (NCI/ADR-RES): 100000 nM | GI50 (NCI-H23): 150 nM | GI50 (CCRF-CEM): 80 nM | CC50 (CCRF-CEM): 100000 nM | GI50 (UACC-257): 140 nM | GI50 (SR): 30 nM | CC50 (SR): 100000 nM

— ChEMBL document CHEMBL4038284, “Synthesis of novel quinoline-based 4,5-dihydro-1H-pyrazoles as potential anticancer, antifungal, antibacterial and antiprotozoal agents” (Eur J Med Chem, 2017)
